Measurements from ChEMBL document CHEMBL2384924, “Antagonists for the orphan G-protein-coupled receptor GPR55 based on a coumarin scaffold” (J Med Chem, 2013).
Calls of active or inactive are those of the source. How the calls were made is not given here.

What follows are compounds tested against T1, G-protein coupled receptor 55 (Homo sapiens, UniProt Q9Y2T6) (assay: Antagonist activity at human GPR55 transfected in CHO cells assessed as inhibition of LPI-induced beta-arrestin recruitment incubated 60 mins prior to LPI addition by beta-arrestin translocation assay). Details: not given.
T1 sequence (Q9Y2T6 whole entry): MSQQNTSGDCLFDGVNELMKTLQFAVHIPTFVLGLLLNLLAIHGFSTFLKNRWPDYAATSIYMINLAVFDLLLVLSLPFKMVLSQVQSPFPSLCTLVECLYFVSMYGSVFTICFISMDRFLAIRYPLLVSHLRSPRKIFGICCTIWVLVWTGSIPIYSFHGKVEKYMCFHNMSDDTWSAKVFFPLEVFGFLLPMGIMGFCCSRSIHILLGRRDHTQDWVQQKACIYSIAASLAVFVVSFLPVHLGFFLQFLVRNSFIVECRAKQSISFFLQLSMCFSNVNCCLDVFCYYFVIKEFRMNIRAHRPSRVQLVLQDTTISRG
Type: cell-based
Summary of the method: (§1)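 CHO cells stably expressing human GPR55 were seeded at 20,000 cells/well for 24 h at 37°C. Compound in PBS/10% DMSO/0.1% BSA was added 60 min before 1 µM LPI. Galacton-Star/Emerald-II/lysis buffer (pH 8) was applied for 60 min at RT, with luminescence read-out. Screening was at 10 µM (% inhibition). IC50 was measured where inhibition exceeded 60%. Three independent experiments in duplicate.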

SMILES	IC50
O=c1oc2ccc3ccccc3c2cc1Cc1ccccc1	2.81 µM
COc1cc(C)cc2oc(=O)c(Cc3ccccc3)cc12	6.74 µM
COc1ccc(Br)c2oc(=O)c(Cc3ccccc3)cc12	> 10 µM
CCCCCc1cc(O)c2cc(Cc3cccc(C)c3)c(=O)oc2c1	> 10 µM
CCCCCc1cc(OC)c2cc(Cc3ccccc3Cl)c(=O)oc2c1	9 µM
CCCCC1(c2cc(OC)c3cc(Cc4ccccc4OC)c(=O)oc3c2)CCCC1	> 10 µM
CCCCCc1cc(OC)c2cc(Cc3cccc(C)c3)c(=O)oc2c1	> 10 µM
COc1ccccc1Cc1cc2c(C)c(OC)c(C)c(C)c2oc1=O	0.981 µM
Cc1cc2cc(Cl)cc(Br)c2oc1=O	> 10 µM
CCCCCc1cc(OC)c2cc(Cc3ccccc3)c(=O)oc2c1	> 10 µM
COc1ccc2oc(=O)c(C)cc2c1	> 10 µM
CCCCCCC(C)(C)c1cc(OC)c2cc(Cc3ccccc3)c(=O)oc2c1	10 µM
COc1c(C)c(C)c2oc(=O)c(Cc3ccccc3C)cc2c1C	7.69 µM
CCCCCc1cc(O)c2cc(Cc3ccccc3)c(=O)oc2c1	> 10 µM

Continued, values first:

IC50	SMILES
> 10 µM	Cc1ccc(Cc2cc3c(O)cc(C)cc3oc2=O)cc1
> 10 µM	COc1cc(Br)cc2cc(C)c(=O)oc12
> 10 µM	COc1cccc2oc(=O)c(Cc3ccccc3)cc12
10 µM	COc1cccc(Cc2cc3c(OC)cccc3oc2=O)c1
10.3 µM	Cc1c(O)c(C)c2cc(Cc3ccc(F)cc3)c(=O)oc2c1C
10 µM	COc1ccc2oc(=O)c(Cc3ccccc3)cc2c1
12.8 µM	COc1c(C)c(C)c2oc(=O)c(Cc3ccccc3)cc2c1C
10 µM	CCCCCc1cc(OC)c2cc(Cc3ccc(F)cc3)c(=O)oc2c1
> 10 µM	COc1cccc2cc(C)c(=O)oc12

Each compound was assayed against T2, N-arachidonyl glycine receptor (Homo sapiens) (UniProt Q14330) (assay: Antagonist activity at human GPR18 transfected in CHO cells assessed as delta9-THC-induced beta-arrestin recruitment at 10 uM incubated 60 mins prior to delta9-THC addition by beta-arrestin translocation assay). Details: not given.
T2 sequence (whole entry): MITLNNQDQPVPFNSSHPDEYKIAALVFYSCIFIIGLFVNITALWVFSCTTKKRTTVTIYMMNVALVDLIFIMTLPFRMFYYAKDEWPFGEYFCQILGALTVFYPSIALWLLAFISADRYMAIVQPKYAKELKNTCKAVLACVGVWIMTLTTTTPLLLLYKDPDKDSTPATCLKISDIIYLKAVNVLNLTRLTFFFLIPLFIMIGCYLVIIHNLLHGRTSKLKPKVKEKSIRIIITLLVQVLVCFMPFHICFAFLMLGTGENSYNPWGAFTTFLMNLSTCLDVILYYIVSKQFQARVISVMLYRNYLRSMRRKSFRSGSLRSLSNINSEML
Type: cell-based
Parameters: scale not given: the % may be the effect or the level left
Summary of the method: (§2)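 CHO cells stably expressing human GPR18 were seeded at 20,000 cells/well for 24 h at 37°C. Compound in PBS/10% DMSO/0.1% BSA was added 60 min before the GPR18 agonist 3 at 10 µM. The supplier's detection reagent was used, and luminescence was read after 60 min at RT. Screening was at 10 µM (% inhibition); IC50 from concentration-inhibition curves. Three independent experiments in duplicate.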

SMILES	Activity
COc1cc(C)cc2oc(=O)c(Cc3ccccc3)cc12	24%
Cc1c(O)c(C)c2cc(Cc3ccc(F)cc3)c(=O)oc2c1C	47%
CCCCCc1cc(OC)c2cc(Cc3ccccc3Cl)c(=O)oc2c1	25%
CCCCC1(c2cc(OC)c3cc(Cc4ccccc4OC)c(=O)oc3c2)CCCC1	25%
COc1c(C)c(C)c2oc(=O)c(Cc3ccccc3)cc2c1C	46%
COc1ccccc1Cc1cc2c(C)c(OC)c(C)c(C)c2oc1=O	27%
CCCCCCC(C)(C)c1cc(OC)c2cc(Cc3ccccc3)c(=O)oc2c1	31%
COc1c(C)c(C)c2oc(=O)c(Cc3ccccc3C)cc2c1C	33%

What follows are compounds tested against T1, G-protein coupled receptor 55 (assay: Antagonist activity at human GPR55 transfected in CHO cells assessed as inhibition of LPI-induced beta-arrestin recruitment at 10 uM incubated 60 mins prior to LPI addition by beta-arrestin translocation assay). Details: not given.
Type: cell-based
Parameters: scale not given: the % may be the effect or the level left
Summary of the method: as §1

SMILES	Activity
COc1ccc(Br)c2oc(=O)c(Cc3ccccc3)cc12	2%
CCCCCc1cc(O)c2cc(Cc3cccc(C)c3)c(=O)oc2c1	19%
CCCCC1(c2cc(OC)c3cc(Cc4ccccc4OC)c(=O)oc3c2)CCCC1	30%
CCCCCc1cc(OC)c2cc(Cc3cccc(C)c3)c(=O)oc2c1	27%
Cc1cc2cc(Cl)cc(Br)c2oc1=O	45%
CCCCCc1cc(OC)c2cc(Cc3ccccc3)c(=O)oc2c1	36%
COc1ccc2oc(=O)c(C)cc2c1	13%
CCCCCCC(C)(C)c1cc(OC)c2cc(Cc3ccccc3)c(=O)oc2c1	51%
CCCCCc1cc(O)c2cc(Cc3ccccc3)c(=O)oc2c1	0%

Further lines, results first:

Activity	SMILES
42%	Cc1ccc(Cc2cc3c(O)cc(C)cc3oc2=O)cc1
16%	COc1cc(Br)cc2cc(C)c(=O)oc12
43%	COc1cccc2oc(=O)c(Cc3ccccc3)cc12
54%	COc1cccc(Cc2cc3c(OC)cccc3oc2=O)c1
54%	COc1ccc2oc(=O)c(Cc3ccccc3)cc2c1
57%	CCCCCc1cc(OC)c2cc(Cc3ccc(F)cc3)c(=O)oc2c1
7%	COc1cccc2cc(C)c(=O)oc12

Each compound was assayed against T1, G-protein coupled receptor 55 (assay: Agonist activity at human GPR55 transfected in CHO cells at 10 uM after 90 mins by beta-arrestin translocation assay). Details: not given.
Type: cell-based
Summary of the method: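 CHO cells stably expressing human GPR55 (β-galactosidase fragment complementation) were seeded at 20,000 cells/well in Opti-MEM with 2% FCS for 24 h at 37°C. Compound was diluted in PBS with 10% DMSO and 0.1% BSA, screened at 10 µM and incubated 90 min at 37°C. Galacton-Star/Emerald-II/lysis buffer (1:5:19) was added for 60 min at RT, then luminescence was read. Response is relative to 1 µM LPI (100%).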

SMILES	Activity
O=c1oc2ccc3ccccc3c2cc1Cc1ccccc1	inactive
COc1cc(C)cc2oc(=O)c(Cc3ccccc3)cc12	inactive
COc1ccc(Br)c2oc(=O)c(Cc3ccccc3)cc12	inactive
CCCCCc1cc(O)c2cc(Cc3cccc(C)c3)c(=O)oc2c1	inactive
CCCCCc1cc(OC)c2cc(Cc3ccccc3Cl)c(=O)oc2c1	inactive
CCCCC1(c2cc(OC)c3cc(Cc4ccccc4OC)c(=O)oc3c2)CCCC1	inactive
CCCCCc1cc(OC)c2cc(Cc3cccc(C)c3)c(=O)oc2c1	inactive
COc1ccccc1Cc1cc2c(C)c(OC)c(C)c(C)c2oc1=O	inactive
Cc1cc2cc(Cl)cc(Br)c2oc1=O	inactive
CCCCCc1cc(OC)c2cc(Cc3ccccc3)c(=O)oc2c1	inactive
COc1ccc2oc(=O)c(C)cc2c1	inactive
CCCCCCC(C)(C)c1cc(OC)c2cc(Cc3ccccc3)c(=O)oc2c1	inactive
COc1c(C)c(C)c2oc(=O)c(Cc3ccccc3C)cc2c1C	inactive
CCCCCc1cc(O)c2cc(Cc3ccccc3)c(=O)oc2c1	inactive

Continued, values first:

Activity	SMILES
inactive	Cc1ccc(Cc2cc3c(O)cc(C)cc3oc2=O)cc1
inactive	COc1cc(Br)cc2cc(C)c(=O)oc12
inactive	COc1cccc2oc(=O)c(Cc3ccccc3)cc12
inactive	COc1cccc(Cc2cc3c(OC)cccc3oc2=O)c1
inactive	Cc1c(O)c(C)c2cc(Cc3ccc(F)cc3)c(=O)oc2c1C
inactive	COc1ccc2oc(=O)c(Cc3ccccc3)cc2c1
inactive	COc1c(C)c(C)c2oc(=O)c(Cc3ccccc3)cc2c1C
inactive	CCCCCc1cc(OC)c2cc(Cc3ccc(F)cc3)c(=O)oc2c1
inactive	COc1cccc2cc(C)c(=O)oc12

Each compound was assayed against T3, Cannabinoid receptor 1 (Homo sapiens, UniProt P21554) (assay: Displacement of [3H]-CP55,940 from human CB1 receptor transfected in CHOK1 cells). Details: not given.
T3 sequence (P21554 whole entry): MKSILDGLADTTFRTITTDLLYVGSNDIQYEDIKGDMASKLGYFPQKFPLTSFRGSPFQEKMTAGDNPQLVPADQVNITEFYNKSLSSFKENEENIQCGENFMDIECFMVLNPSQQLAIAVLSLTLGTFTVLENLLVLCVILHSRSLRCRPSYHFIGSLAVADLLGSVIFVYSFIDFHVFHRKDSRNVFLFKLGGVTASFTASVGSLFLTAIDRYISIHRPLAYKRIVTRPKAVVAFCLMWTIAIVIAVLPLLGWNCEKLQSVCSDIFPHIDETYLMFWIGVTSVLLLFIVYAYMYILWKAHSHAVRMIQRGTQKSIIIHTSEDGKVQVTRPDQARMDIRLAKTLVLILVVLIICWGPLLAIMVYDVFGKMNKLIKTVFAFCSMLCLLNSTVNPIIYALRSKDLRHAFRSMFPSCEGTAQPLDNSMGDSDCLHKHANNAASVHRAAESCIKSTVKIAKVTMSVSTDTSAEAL
Type: cell-based, CHO-K1

SMILES	Ki
COc1cc(C)cc2oc(=O)c(Cc3ccccc3)cc12	≥ 10 µM
COc1ccccc1Cc1cc2c(C)c(OC)c(C)c(C)c2oc1=O	3.66 µM
COc1c(C)c(C)c2oc(=O)c(Cc3ccccc3C)cc2c1C	7.86 µM

Now from value to compound:

Ki	SMILES
> 10 µM	Cc1c(O)c(C)c2cc(Cc3ccc(F)cc3)c(=O)oc2c1C
≥ 10 µM	COc1c(C)c(C)c2oc(=O)c(Cc3ccccc3)cc2c1C

These compounds were tested against Cannabinoid receptor 2 (Homo sapiens, UniProt P34972) (assay: Displacement of [3H]-CP55,940 from human CB2 receptor transfected in CHOK1 cells). Details: not given.
Sequence of Cannabinoid receptor 2 (P34972 whole entry): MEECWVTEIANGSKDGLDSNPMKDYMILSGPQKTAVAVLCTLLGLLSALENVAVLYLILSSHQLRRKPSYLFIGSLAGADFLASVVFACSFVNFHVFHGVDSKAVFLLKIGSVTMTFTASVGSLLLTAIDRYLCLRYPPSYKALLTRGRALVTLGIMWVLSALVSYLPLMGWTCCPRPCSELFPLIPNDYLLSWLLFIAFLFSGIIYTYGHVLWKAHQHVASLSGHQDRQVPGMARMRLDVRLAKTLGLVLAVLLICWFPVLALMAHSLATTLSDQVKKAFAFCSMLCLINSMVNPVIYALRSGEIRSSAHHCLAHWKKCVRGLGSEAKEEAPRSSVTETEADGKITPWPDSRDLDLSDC
Type: cell-based, CHO-K1
Summary of the method: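 CHO cells stably expressing human CB2 supplied the membranes, 1 µg protein per vial. Compounds were screened at 10 µM, and full competition curves were run where inhibition was about 50% or more. Three independent experiments in duplicate.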

SMILES	Ki
COc1cc(C)cc2oc(=O)c(Cc3ccccc3)cc12	≥ 10 µM
COc1ccccc1Cc1cc2c(C)c(OC)c(C)c(C)c2oc1=O	0.338 µM
COc1c(C)c(C)c2oc(=O)c(Cc3ccccc3C)cc2c1C	0.66 µM

More lines, now with the values ahead:

Ki	SMILES
0.444 µM	Cc1c(O)c(C)c2cc(Cc3ccc(F)cc3)c(=O)oc2c1C
1.77 µM	COc1c(C)c(C)c2oc(=O)c(Cc3ccccc3)cc2c1C

The compounds below were run against T3, Cannabinoid receptor 1 (assay: Displacement of [3H]-CP55,940 from human CB1 receptor transfected in CHOK1 cells at 10 uM). Details: CHO-K1.
Type: cell-based
Summary of the method: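 Human CB1 from membrane preparations of stably transfected CHO cells, 25 µg protein per vial. Competition with [3H]CP55,940 at 0.1 nM final, with test compound at 10 µM, read as % inhibition of radioligand binding. Final DMSO 2.5%. Three independent experiments in duplicate.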

Activity	SMILES
34%	Cc1c(O)c(C)c2cc(Cc3ccc(F)cc3)c(=O)oc2c1C
42%	COc1c(C)c(C)c2oc(=O)c(Cc3ccccc3)cc2c1C

SMILES	Activity
COc1cc(C)cc2oc(=O)c(Cc3ccccc3)cc12	45%

The compounds below were run against T4, N-arachidonyl glycine receptor (Homo sapiens, UniProt Q14330) (assay: Antagonist activity at human GPR18 transfected in CHO cells assessed as delta9-THC-induced beta-arrestin recruitment incubated 60 mins prior to delta9-THC addition by beta-arrestin translocation assay). Details: not given.
T4 sequence (Q14330 whole entry): T2 sequence (whole entry)
Type: cell-based
Summary of the method: as §2

SMILES	IC50
COc1cc(C)cc2oc(=O)c(Cc3ccccc3)cc12	> 10 µM
Cc1c(O)c(C)c2cc(Cc3ccc(F)cc3)c(=O)oc2c1C	≥ 10 µM
CCCCCc1cc(OC)c2cc(Cc3ccccc3Cl)c(=O)oc2c1	> 10 µM
CCCCC1(c2cc(OC)c3cc(Cc4ccccc4OC)c(=O)oc3c2)CCCC1	> 10 µM
COc1c(C)c(C)c2oc(=O)c(Cc3ccccc3)cc2c1C	≥ 10 µM
COc1ccccc1Cc1cc2c(C)c(OC)c(C)c(C)c2oc1=O	> 10 µM
CCCCCCC(C)(C)c1cc(OC)c2cc(Cc3ccccc3)c(=O)oc2c1	> 10 µM
COc1c(C)c(C)c2oc(=O)c(Cc3ccccc3C)cc2c1C	> 10 µM
